Compounds with a hit are over-represented: about 3.5% of the library has one in this group of screens.
RGS4 block – inhibitors of human RGS4; P49798; HEK293 M3R/RGS4 inducible, Fluo-4 calcium flux; stronger effect = higher value; triggered by carbachol at its EC20; B-score at 10 µM; 310,000 tested, 0.45% active;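 active = B-score, a plate-corrected calcium signal, over three deviations above library mean, with baseline fluorescence within five deviations of library mean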;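 note: RGS4 expression induced by doxycycline in cells with stable M3 receptor; B-score is computed from the integrated fluorescence ratio over baseline after carbachol; higher B-score means a larger calcium signal and so more RGS4 inhibition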
Target sequence (P49798 whole entry, looked up): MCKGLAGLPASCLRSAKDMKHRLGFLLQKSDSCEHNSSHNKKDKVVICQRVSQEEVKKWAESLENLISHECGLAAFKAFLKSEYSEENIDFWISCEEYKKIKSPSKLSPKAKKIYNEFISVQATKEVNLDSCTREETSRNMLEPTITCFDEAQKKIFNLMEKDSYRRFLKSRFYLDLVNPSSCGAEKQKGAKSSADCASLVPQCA
MrgX1 antagonist – human MrgX1 receptor antagonism, primary screen. Q96LB2. MRGX1-HEK293 calcium flux, Fluo-4, BAM8-22 antagonism; stronger effect = lower value. B-score at 10 µM. 310,000 tested, 1.3% active. AID 588676;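 active = calcium-response B-score plate-corrected more than 3 library SD below zero, starting fluorescence within 5 deviations, no agonist response on first addition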;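 note: peak minus trough fluorescence over baseline after final BAM8-22 challenge near maximal dose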
Target sequence (Q96LB2 whole entry, looked up): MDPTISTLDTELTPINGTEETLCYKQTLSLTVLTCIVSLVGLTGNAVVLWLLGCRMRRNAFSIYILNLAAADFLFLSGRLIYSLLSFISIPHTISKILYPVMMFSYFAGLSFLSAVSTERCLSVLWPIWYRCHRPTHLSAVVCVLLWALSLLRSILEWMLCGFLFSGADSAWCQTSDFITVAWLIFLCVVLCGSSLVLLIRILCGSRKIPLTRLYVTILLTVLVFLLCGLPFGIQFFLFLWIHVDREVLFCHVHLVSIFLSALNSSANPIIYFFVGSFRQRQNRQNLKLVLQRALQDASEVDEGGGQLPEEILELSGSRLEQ
MrgX1 allo act – allosterically activates human MrgX1 receptor signaling; 310,000 tested, 0.63% active; B-score at 10 µM; Q96LB2; AID 588675; MrgX1-HEK293, Fluo-4 calcium flux, FDSS; stronger effect = higher value;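 active = plate-corrected calcium response at least 3 library SD above typical, normal starting fluorescence, not activating the receptor alone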;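 note: compound read alongside a low EC10 to EC30 dose of BAM8-22 agonist; peak minus trough fluorescence over baseline measured at the second addition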
RGS4 pot – potentiators or activators of RGS4 | B-score at 10 µM | AID 463111 | HEK293 M3R/inducible RGS4, carbachol calcium flux Fluo4; stronger effect = lower value | 310,000 tested, 0.92% active;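 active = B-score of the integrated calcium signal more than 4 SD below the library mean, with starting fluorescence not abnormally high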;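 note: negative B-score means reduced calcium response which marks RGS4 activation or potentiation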
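test system = HEK293 cells with stable M3R and inducible RGS4 | schedule = recording 10 s baseline at 1 Hz, 100 s post-agonist | technique = Fluo4-AM (2 µM) calcium-flux fluorescence, kinetic read | measure = Agonist-evoked peak-minus-minimum fluorescence over baseline, integrated ratio, B score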
MrgX1 ag – human MrgX1 receptor agonism, primary screen | MrgX1-HEK293 cells, Fluo-4 calcium fluorescence, agonist mode; stronger effect = higher value | B-score at 10 µM | 310,000 tested, 0.44% active | AID 588627;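 active = calcium response B-score plate-corrected fluorescence ratio at least 3 library SD, with starting fluorescence B-score inside 5 SD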
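Test system: HEK293 cells stably expressing human MrgX1 receptor; Input: fifteen thousand cells per well; Dosing: compound delivered in addition one of three; Schedule: overnight seeding, then 1 h dark dye loading; Technique: Fluo-4 NW calcium fluorescence; Measure: B-scored fluorescence response ratio; Controls: positive and negative controls per plate.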
RGS4 inh valid – RGS4 inhibitor validation; HEK293 M3R/RGS4, carbachol calcium Fluo-4 fluorescence; carbachol added at its EC20; 0 = buffer wells, 100 = carbachol control; AID 492999; shares compounds with RGS4 block; calcium response, % at 10 µM; 1,700 tested, 65% active;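 active = duplicate-averaged calcium response above the buffer-only control mean plus 5 SD of those controls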;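 note: integrated fluorescence ratio F max minus min over baseline F0; higher response in RGS4-induced cells means RGS4 inhibition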
RGS4 uninduced – non-induced cell nonspecific activity of RGS4 inhibitors. shares compounds with RGS4 block. HEK293 M3R non-induced, carbachol calcium Fluo-4; submaximal (EC20) carbachol stimulus; buffer wells 0%, carbachol control wells 100%. activity (percent), % at 10 µM. 1,900 tested, 20% active. AID 493000; call rule not given here;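 note: RGS4 induction absent so cells express M3R without RGS4; higher means more calcium signal and flags a non-specific hit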
RGS4 inh ctr2 – second counter-screen for RGS4 inhibitors: non-induced cells without carbachol; 1,900 tested, 22% active; calcium response (agonist-mode artifact), % at 10 µM; HEK293 M3R/RGS4 non-induced, Fluo-4 calcium, no carbachol; normalised: buffer wells 0%, carbachol wells 100%; shares compounds with RGS4 block;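 active = duplicate-averaged calcium rise in uninduced cells above buffer wells' mean plus 5 SD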
Active calls of the source: *; i = inactive; nt = no result shown.

SMILES	RGS4 block	MrgX1 antagonist	MrgX1 allo act	RGS4 pot	MrgX1 ag	RGS4 inh valid	RGS4 uninduced	RGS4 inh ctr2
CN(C)CCCNC(=O)c1ccc(Cl)c(S(=O)(=O)N(C)c2ccccc2)c1	i	i	i	i	i	nt	nt	nt
CCCN1C(=O)/C(=C/c2nc3ccccc3c(=O)[nH]2)c2cc(C)ccc21	9.5*	i	i	i	i	26%*	58%*	i
CC1C/C(=C/c2ccccn2)C(=O)/C(=C/c2ccccn2)C1 (centres undefined)	10*	i	i	i	i	36%*	i	13%*
C=CCNC(=O)/C(C#N)=C/c1ccc(OS(=O)(=O)c2ccc(C)cc2)c(OC)c1	4.8*	i	i	i	i	14%*	i	i
CC(=O)c1c[nH]c(C(=O)NCc2ccccc2Cl)c1	5.2*	i	i	i	i	i	i	i
O=C(O)CCCCCN1C(=O)/C(=C\c2ccc(-c3ccc(Cl)cc3)o2)SC1=S	36*	i	i	-11*	i	44%*	i	48%*
CCCC(=O)OCCNc1cc(Sc2nc3ccccc3[nH]2)c2nonc2c1[N+](=O)[O-]	i	i	i	i	i	nt	i	14%*
C=CCSc1nnc(NC(=O)C23CC4CC(CC(NC(C)=O)(C4)C2)C3)s1	i	i	i	i	i	nt	nt	nt
CCCc1cnc(N2CCN(C(=O)c3c(-c4ccccc4)noc3C)CC2)nc1	i	i	i	i	i	nt	nt	nt
Cc1nnnn1/C(=C\c1ccccc1)C(=O)OCC(=O)NC1CCCCC1	6.4*	i	i	i	i	12%*	i	9.0%*
CCCn1c(C(CO)Nc2nc(-c3cccc(Br)c3)cs2)nc2ccccc21 (centres undefined)	10*	i	i	i	i	32%*	i	i
N#CC1=C2N=C(N)c3ccccc3N2C2=C(C(=O)CCC2)C1c1ccc(Cl)cc1 (centres undefined)	7.5*	i	i	i	i	20%*	28%*	24%*
CCC(C(=O)N1CCOCC1)n1nc(C)c2c(C)n(-c3ccccc3)nc2c1=O (centres undefined)	9*	i	i	i	i	5.0%*	i	i
O=C(NC(=S)NNC(=O)c1ccccc1O)c1ccc(F)cc1	i	i	i	i	i	nt	nt	nt
COC(=O)Cc1[nH]nc2c1C1(C(=O)N(Cc3ccccc3)c3ccccc31)C(C#N)=C(N)O2 (centres undefined)	i	i	i	i	i	nt	i	i
CC(OC(=O)CC(NC(=O)c1ccccc1Cl)c1ccccc1)C(=O)Nc1cccc(Cl)c1Cl (centres undefined)	i	i	i	i	i	nt	nt	nt
COc1cccc(/C=N/NC(=O)CSc2ccccc2C)c1O	5.9*	i	i	i	i	64%*	i	i
COc1ccc(Nc2nc(N)nc(CSc3nnc(C)s3)n2)cc1	i	i	i	i	i	i	i	i
C[C@@H]1C2CC(C/C2=N\NC(=O)c2ccncc2)C1(C)C (some centres undefined)	i	i	i	i	i	nt	nt	nt
CC(NC(=O)/C(C#N)=C/c1ccc(C(=O)O)cc1)c1ccccc1 (centres undefined)	13*	i	i	i	i	44%*	40%*	i
O=C(NCc1n[nH]c(=S)n1-c1ccc(Br)cc1)c1cccs1	i	i	i	i	i	nt	nt	nt
Cc1ccc(CNC(=O)c2cn(C3CCCCC3)c(=O)c3c2c2ccccc2n3C)o1	6.1*	i	i	i	i	13%*	i	i
CCOC(=O)c1c(-c2ccccc2)csc1NC(=O)CSc1nc(C)cc(C)n1	i	i	i	i	i	i	i	i
NC(=O)c1ccccc1NC(=O)CCn1c(=S)oc2ccccc21	i	i	i	i	i	nt	nt	nt
Cc1ccc(S(C)(=O)=N/C=C2\C(=O)c3sccc3N(C)S2(=O)=O)cc1 (centres undefined)	6.4*	i	i	i	i	7.5%*	i	i
SMILES	RGS4 block	MrgX1 antagonist	MrgX1 allo act	RGS4 pot	MrgX1 ag	RGS4 inh valid	RGS4 uninduced	RGS4 inh ctr2
CCN(C(=O)Cc1c(C(=O)O)n(C)c2ccccc12)c1cccc(C)c1	i	i	i	i	i	i	i	i
COc1cc2cc(/C=C/C(=O)c3ccco3)c(Cl)nc2cc1OC	8.1*	i	i	i	i	16%*	i	20%*
Cc1cccc2sc(NNC(=O)c3ccc(S(=O)(=O)N4CC(C)CC(C)C4)cc3)nc12 (centres undefined)	6.5*	i	i	i	i	10%*	i	i
Cc1cc(C)n(CC(O)Cn2c3ccc(Cl)cc3c3cc(Cl)ccc32)c(=O)n1 (centres undefined)	8*	i	i	i	i	25%*	i	i
CC(=O)Nc1ccc(S(=O)(=O)N2CCC(NC(=O)C(Cc3ccc(C)cc3)NC(C)=O)CC2)cc1 (centres undefined)	i	nt	nt	i	nt	nt	nt	nt
O=C(CSc1nc2ccccc2s1)N1c2ccccc2Sc2ccc(Cl)cc21	i	i	i	i	i	nt	nt	nt
Cc1ccc(-c2nc(CS(=O)CC(=O)NCc3ccco3)c(C)o2)cc1 (centres undefined)	i	i	i	i	i	nt	nt	nt
CC(Nc1nc(-c2ccc(Cl)cc2)cs1)c1nc2cc(Cl)c(N3CCCCC3)cc2n1CCOCCO (centres undefined)	i	i	i	i	i	nt	i	i
CCN(CC)C1CCN(C(=O)c2cc(COc3ccccc3SC)on2)C1 (centres undefined)	i	i	i	i	i	nt	nt	nt
Oc1ccc(-c2nc(-c3ccc(O)c(O)c3)cs2)cc1	i	i	i	i	i	i	i	i
CC(=O)Nc1cccc(NC(=O)CSc2ncc(C(=O)Nc3ccc(F)cc3)c(=O)n2C)c1	i	i	i	i	i	i	i	i
COC(=O)c1c(N2C(=O)[C@H]3[C@@H](C2=O)[C@]2(C(=O)Nc4ccccc42)N2CCC[C@@H]32)sc(C)c1C	i	i	i	i	i	nt	nt	nt
Cc1ccc(NCC(=O)N/N=C/c2cc(O)ccc2[N+](=O)[O-])cc1	5.2*	i	i	i	i	i	i	i
CC(O)[C@H]1CNC(=O)C(=O)N1CC(C)(C)C (some centres undefined)	i	i	i	i	i	nt	nt	nt
CCN(CC(=O)Nc1ccc(NC(C)=O)cc1)C(=O)Cc1ccc(S(=O)(=O)N2CCOCC2)s1	i	i	i	i	i	nt	nt	nt
